# Reference: ChEMBL document CHEMBL2146445, “Discovery of BIIB042, a Potent, Selective, and Orally Bioavailable γ-Secretase Modulator” (ACS Med Chem Lett, 2011)
# What was measured:
# Plasma [1] = experiment: Plasma concentration in CF1 mouse at 10 mg/kg, po; format: ADME, organism-based; design: dose 10 mg/kg, route oral; conditions: in vivo
# Method in brief: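 Wild-type (CF-1) mice given compound orally as a solution in ethanol:propylene glycol:10% solutol (1:1:8). Animals sacrificed 4 h post-dose; brain and plasma collected for drug exposure and Aβ levels.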
# Cytochrome P450 1A2 = molecular target: T1, Cytochrome P450 1A2 (Homo sapiens, UniProt P05177); experiment: Inhibition of human CYP1A2; format: ADME
# T1 sequence (P05177 whole entry): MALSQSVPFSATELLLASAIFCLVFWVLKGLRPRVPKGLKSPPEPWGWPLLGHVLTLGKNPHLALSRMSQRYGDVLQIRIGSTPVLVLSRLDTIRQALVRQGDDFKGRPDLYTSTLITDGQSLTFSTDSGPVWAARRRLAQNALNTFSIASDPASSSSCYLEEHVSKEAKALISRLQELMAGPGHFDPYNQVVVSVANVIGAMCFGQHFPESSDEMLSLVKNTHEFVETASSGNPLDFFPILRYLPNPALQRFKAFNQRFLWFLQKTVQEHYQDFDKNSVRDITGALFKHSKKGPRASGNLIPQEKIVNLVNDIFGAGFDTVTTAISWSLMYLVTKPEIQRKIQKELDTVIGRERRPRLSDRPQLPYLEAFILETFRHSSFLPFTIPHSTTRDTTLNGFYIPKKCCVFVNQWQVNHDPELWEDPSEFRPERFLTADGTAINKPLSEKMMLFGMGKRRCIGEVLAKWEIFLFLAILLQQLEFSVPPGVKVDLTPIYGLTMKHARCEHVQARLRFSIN
# Cytochrome P450 2C19 = Cytochrome P450 2C19 (Homo sapiens, UniProt P33261); experiment: Inhibition of human CYP2C19; format: ADME
# Chain of Cytochrome P450 2C19 (P33261 whole entry): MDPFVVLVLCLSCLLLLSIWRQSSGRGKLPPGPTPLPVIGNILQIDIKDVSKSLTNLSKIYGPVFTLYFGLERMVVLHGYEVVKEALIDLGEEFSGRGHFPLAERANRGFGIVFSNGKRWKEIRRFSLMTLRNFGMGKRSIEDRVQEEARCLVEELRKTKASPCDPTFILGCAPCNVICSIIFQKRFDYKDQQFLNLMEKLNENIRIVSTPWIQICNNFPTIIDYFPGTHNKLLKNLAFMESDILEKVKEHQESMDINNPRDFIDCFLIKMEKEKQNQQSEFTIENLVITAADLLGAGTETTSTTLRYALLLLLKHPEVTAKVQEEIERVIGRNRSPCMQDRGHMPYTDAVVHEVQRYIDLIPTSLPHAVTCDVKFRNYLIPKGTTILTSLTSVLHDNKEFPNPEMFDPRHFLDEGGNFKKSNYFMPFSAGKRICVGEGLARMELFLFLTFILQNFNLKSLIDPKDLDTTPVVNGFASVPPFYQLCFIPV
# Plasma [2] = experiment: Fraction unbound in dog plasma; format: ADME, cell-free, Canis lupus familiaris
# Mus musculus = experiment: Antialzheimer activity in CF1 mouse assessed as reduction in amyloid beta 42 level in brain at 10 mg/kg, po; format: functional; design: scale not given: the % may be the effect or the level left
# Method in brief: (§1)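 Wild-type CF-1 mice received a single oral dose as a solution in ethanol:propylene glycol:10% solutol (1:1:8). Animals were sacrificed 4 h after dosing. Brain and plasma were collected for drug concentration and Aβ levels. Aβ change was expressed relative to vehicle-treated controls.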
# Salmonella typhimurium = experiment: Mutagenicity in Salmonella typhimurium; format: toxicity, organism-based; conditions: salmonella enterica subsp. enterica serovar typhimurium
# Cytochrome P450 2D6 = Cytochrome P450 2D6 (Homo sapiens, UniProt P10635); experiment: Inhibition of human CYP2D6; format: ADME
# Chain of Cytochrome P450 2D6 (P10635 whole entry): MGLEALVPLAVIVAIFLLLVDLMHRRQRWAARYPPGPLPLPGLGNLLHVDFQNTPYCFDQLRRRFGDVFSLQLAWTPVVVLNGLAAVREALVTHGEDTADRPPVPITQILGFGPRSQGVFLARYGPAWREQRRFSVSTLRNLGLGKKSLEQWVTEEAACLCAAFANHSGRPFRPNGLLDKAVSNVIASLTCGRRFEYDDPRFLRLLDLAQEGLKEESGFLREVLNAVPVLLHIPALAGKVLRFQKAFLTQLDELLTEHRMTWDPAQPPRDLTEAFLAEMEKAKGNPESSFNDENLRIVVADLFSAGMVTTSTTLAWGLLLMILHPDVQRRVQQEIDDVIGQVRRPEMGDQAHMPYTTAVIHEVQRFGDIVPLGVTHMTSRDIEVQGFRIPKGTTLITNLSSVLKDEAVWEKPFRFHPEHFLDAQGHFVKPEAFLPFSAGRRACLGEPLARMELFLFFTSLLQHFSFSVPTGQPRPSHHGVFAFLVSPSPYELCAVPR
# Plasma [3] = experiment: Fraction unbound in mouse plasma; format: ADME, cell-free
# Gamma-secretase = experiment: Modulation of gamma-secretase in human H4 cells expressing wild type APP assessed as reduction in amyloid beta42 level; format: cell-based
# Brain = experiment: Drug uptake in CF1 mouse brain at 10 mg/kg, po; format: ADME, organism-based; design: dose 10 mg/kg, route oral; conditions: in vivo, read-out: Drug uptake; method in brief: as §1
# Cytochrome P450 2C9 = Cytochrome P450 2C9 (Homo sapiens, UniProt P11712); experiment: Inhibition of human CYP2C9; format: ADME
# Chain of Cytochrome P450 2C9 (P11712 whole entry): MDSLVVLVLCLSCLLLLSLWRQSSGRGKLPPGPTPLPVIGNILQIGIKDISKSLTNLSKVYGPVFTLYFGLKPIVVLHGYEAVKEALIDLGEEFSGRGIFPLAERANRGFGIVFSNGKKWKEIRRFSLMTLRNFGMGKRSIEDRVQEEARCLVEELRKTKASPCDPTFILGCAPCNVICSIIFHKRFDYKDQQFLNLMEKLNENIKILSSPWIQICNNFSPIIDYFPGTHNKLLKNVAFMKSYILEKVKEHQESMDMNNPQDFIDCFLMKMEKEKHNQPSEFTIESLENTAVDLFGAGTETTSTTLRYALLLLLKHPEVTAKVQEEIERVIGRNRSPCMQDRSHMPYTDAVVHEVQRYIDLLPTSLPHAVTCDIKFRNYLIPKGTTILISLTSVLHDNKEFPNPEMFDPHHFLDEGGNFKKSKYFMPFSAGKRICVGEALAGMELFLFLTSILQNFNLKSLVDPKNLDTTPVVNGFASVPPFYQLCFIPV
# Plasma [4] = experiment: Fraction unbound in rat plasma; format: ADME, cell-free
# Cynomolgus monkey = experiment: Antialzheimer activity in cynomolgus monkey assessed as reduction in amyloid beta 42 level in plasma at 10 mg/kg, po at 5 hrs; format: functional, Macaca fascicularis; design: scale not given: the % may be the effect or the level left
# [5] = Modulation of gamma-secretase in CHO cells overexpressing APP V717 mutant assessed as reduction in amyloid beta42 level after 17 hrs by ELISA; format: cell-based; conditions: Cricetulus griseus
# Method in brief: (§2)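 CHO cells overexpressing APP V717F; Aβ42, Aβ40 and Aβ38 quantified together in each well by multiplex Aβ ELISA. EC50 is the mean of at least two determinations.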
# [6] = Apparent permeability across human Caco2 cells; format: ADME, cell-based; conditions: Caco-2
# Rattus norvegicus = experiment: Antialzheimer activity in Fischer rat assessed as reduction in amyloid beta 42 level in brain at 10 mg/kg, po; format: functional; design: scale not given: the % may be the effect or the level left
# [7] = molecular target: Prostaglandin G/H synthase 1 (Homo sapiens, UniProt P23219); experiment: Inhibition of COX1
# Chain of Prostaglandin G/H synthase 1 (P23219 whole entry): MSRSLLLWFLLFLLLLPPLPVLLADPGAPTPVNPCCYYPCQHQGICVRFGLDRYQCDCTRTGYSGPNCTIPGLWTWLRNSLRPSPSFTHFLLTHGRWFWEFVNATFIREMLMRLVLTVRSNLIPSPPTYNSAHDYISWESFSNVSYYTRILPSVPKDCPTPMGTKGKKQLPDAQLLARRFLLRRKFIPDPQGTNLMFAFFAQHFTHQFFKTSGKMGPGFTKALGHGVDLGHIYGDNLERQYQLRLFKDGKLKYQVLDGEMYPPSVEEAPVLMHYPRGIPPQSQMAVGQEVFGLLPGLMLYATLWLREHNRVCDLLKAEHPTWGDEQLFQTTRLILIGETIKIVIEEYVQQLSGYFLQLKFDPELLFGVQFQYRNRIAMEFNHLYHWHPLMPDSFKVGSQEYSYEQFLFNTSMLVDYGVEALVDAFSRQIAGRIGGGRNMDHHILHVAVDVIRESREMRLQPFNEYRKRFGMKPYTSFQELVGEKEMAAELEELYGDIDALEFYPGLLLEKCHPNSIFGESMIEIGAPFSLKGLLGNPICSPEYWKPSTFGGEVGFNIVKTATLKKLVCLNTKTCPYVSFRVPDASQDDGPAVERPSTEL
# [8] = molecular target: T2, Prostaglandin G/H synthase 2 (Homo sapiens, UniProt P35354); experiment: Inhibition of COX2
# T2 sequence (P35354 whole entry): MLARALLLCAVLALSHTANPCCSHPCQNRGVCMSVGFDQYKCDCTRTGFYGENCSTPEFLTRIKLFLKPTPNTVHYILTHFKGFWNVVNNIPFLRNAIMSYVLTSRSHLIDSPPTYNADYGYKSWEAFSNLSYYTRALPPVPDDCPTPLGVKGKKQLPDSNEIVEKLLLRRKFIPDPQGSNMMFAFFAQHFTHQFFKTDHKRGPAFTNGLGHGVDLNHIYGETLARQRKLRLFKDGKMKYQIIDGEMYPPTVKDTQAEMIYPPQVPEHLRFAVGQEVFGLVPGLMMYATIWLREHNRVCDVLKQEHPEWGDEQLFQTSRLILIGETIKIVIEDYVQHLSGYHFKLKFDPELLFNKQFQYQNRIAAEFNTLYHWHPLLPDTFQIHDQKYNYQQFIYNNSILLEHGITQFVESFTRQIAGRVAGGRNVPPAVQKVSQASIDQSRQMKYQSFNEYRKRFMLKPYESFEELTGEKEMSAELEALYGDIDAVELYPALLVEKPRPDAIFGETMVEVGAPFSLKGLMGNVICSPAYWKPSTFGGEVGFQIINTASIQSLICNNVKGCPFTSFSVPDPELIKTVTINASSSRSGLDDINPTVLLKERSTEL
# Plasma [9] = experiment: Fraction unbound in monkey plasma; format: ADME, cell-free, Macaca mulatta; conditions: rhesus monkey
# [10] = Modulation of gamma-secretase in CHO cells overexpressing APP V717 mutant assessed as increase in amyloid beta38 level after 17 hrs by ELISA; format: cell-based; conditions: Cricetulus griseus; method in brief: as §2
# Plasma [11] = experiment: Fraction unbound in human plasma; format: ADME, cell-free
# [12] = molecular target: Voltage-gated inwardly rectifying potassium channel KCNH2 (Homo sapiens, UniProt Q12809); experiment: Inhibition of human ERG by patch clamp assay
# Chain of Voltage-gated inwardly rectifying potassium channel KCNH2 (Q12809 whole entry): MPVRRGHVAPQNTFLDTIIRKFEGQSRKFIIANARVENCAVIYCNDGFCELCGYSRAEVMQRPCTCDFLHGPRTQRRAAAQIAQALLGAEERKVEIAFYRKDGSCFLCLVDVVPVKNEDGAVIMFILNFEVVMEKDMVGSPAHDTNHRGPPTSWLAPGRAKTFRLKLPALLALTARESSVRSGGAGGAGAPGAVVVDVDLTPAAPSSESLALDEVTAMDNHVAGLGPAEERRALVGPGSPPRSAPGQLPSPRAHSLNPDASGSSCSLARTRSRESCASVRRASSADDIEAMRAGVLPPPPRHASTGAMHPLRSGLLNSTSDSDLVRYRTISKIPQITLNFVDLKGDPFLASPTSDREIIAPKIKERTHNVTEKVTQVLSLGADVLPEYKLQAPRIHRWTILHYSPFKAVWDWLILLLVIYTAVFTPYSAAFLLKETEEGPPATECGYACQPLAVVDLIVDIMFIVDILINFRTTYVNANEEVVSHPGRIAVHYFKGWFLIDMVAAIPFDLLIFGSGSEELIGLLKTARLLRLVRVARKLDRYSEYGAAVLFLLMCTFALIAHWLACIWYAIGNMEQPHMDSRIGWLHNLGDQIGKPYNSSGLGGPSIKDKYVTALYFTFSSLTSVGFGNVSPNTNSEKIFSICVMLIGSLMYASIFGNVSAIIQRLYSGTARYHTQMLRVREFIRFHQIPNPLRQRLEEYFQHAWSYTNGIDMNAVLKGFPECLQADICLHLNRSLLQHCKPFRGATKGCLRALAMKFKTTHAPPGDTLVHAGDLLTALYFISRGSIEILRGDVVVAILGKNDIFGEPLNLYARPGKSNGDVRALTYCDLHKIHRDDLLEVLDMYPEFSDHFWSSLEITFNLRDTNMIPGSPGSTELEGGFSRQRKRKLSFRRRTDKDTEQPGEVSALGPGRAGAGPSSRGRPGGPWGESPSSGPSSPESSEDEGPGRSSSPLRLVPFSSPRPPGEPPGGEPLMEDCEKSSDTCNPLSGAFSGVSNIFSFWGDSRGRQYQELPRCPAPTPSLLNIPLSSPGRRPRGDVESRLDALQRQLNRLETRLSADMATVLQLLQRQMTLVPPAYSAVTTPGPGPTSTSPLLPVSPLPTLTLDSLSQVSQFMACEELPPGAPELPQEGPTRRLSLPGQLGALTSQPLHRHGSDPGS
# Method in brief: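 hERG was tested in an automated FastPatch patch-clamp assay, giving an EC50 readout.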
structure (smiles),measurement,setting,value
CC1CCN([C@H](c2ccc(F)cc2)c2ccc([C@@H](C)C(=O)O)cc2-c2ccc(C(F)(F)F)cc2)CC1,concentration,Plasma [1],10 µM
same,IC50,Cytochrome P450 1A2,> 35 µM
same,IC50,Cytochrome P450 2C19,> 35 µM
same,Fu,Plasma [2],< 0.1%
same,Activity,Mus musculus,40%
same,Activity,Salmonella typhimurium,Non-toxic
same,IC50,Cytochrome P450 2D6,> 35 µM
same,Fu,Plasma [3],< 0.1%
same,EC50,Gamma-secretase,0.07 µM
same,concentration,Brain,4.6 µM
same,IC50,Cytochrome P450 2C9,> 35 µM
same,Fu,Plasma [4],< 0.1%
same,Activity,Cynomolgus monkey,30%
same,EC50,[5],0.17 µM
same,Papp,[6],43.8 ×10⁻⁶ cm/s
same,Activity,Rattus norvegicus,30%
same,IC50,[7],35 µM
same,IC50,[8],27 µM
same,Fu,Plasma [9],< 0.1%
same,EC50,[10],0.15 µM
same,Fu,Plasma [11],< 0.1%
same,EC50,[12],15 µM
